Calls of active or inactive are those of the source. No cut-off for these calls is given here.
Legend:
[1] = Prodrug activation in pH 7.4 PBS buffer assessed as second order rate constant at 10 uM in presence of Na2S by UV-Vis spectrophotometric analysis; conditions: pH 7.4, 10 µM
Escherichia coli [2] = assay: Antibacterial activity against Escherichia coli BL21(DE3) incubated for 12 hrs in presence of Na2S by UV-Vis spectrophotometric analysis; format: functional
How it was run: (§1)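 E. coli cultured in LB medium with additions of 30 nM prodrug, 30 nM NBD-SH, 50 µM Na2S, 5 mM L-Cys, or combinations (Na2S or L-Cys plus 30 nM prodrug); incubated 12 h, then bacterial density read as OD600.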

[3] = Prodrug activation in pH 7.4 PBS buffer assessed as absorption peak for NBD fluorophore formation at 10 uM in presence of Na2S by UV-Vis spectrophotometric analysis; conditions: pH 7.4, 10 µM
How it was run: (§2)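 Absorption spectra recorded over time for 10 µM prodrug with 200 µM Na2S in 50 mM PBS, pH 7.4; bands followed at 350, 490 and new 530 nm; kinetics followed by intensity at 560 nm.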

Escherichia coli [4] = assay: Antibacterial activity against Escherichia coli BL21(DE3) at 30 nM incubated for 12 hrs by UV-Vis spectrophotometric analysis; format: functional, organism-based
How it was run: as §1

[5] = Prodrug activation in pH 7.4 PBS buffer assessed as absorption peak for ciprofloxacin formation at 10 uM in presence of Na2S by UV-Vis spectrophotometric analysis; conditions: pH 7.4, 10 µM
How it was run: as §2

Escherichia coli [6] = assay: Antibacterial activity against Escherichia coli BL21(DE3) incubated for 12 hrs in presence of L-Cys by UV-Vis spectrophotometric analysis; format: functional, organism-based
How it was run: as §1

[7] = Prodrug activation in pH 7.4 PBS buffer assessed as formation of ciprofloxacin by measuring reaction rate constant at 5 uM in presence of Na2S by fluorescence assay; conditions: pH 7.4, 5 µM
How it was run: (§3)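 Fluorescence spectra over time of 5 µM prodrug with 100 µM Na2S in PBS, excitation 280 nm; emission at 415 nm versus time fitted to give kobs; kobs plotted against Na2S concentration, slope of linear fit gives k2.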

Escherichia coli [8] = assay: Antibacterial activity against Escherichia coli BL21(DE3) at 30 nM incubated for 12 hrs in presence of GSH by UV-Vis spectrophotometric analysis; format: functional, organism-based
[9] = Solubility of compound in 20 mM PBS buffer at pH 7.4 in presence of Na2S by UV-Vis spectrophotometric analysis; format: physicochemical
Escherichia coli [10] = assay: Antibacterial activity against Escherichia coli BL21(DE3) at >0.2 uM incubated for 12 hrs by UV-Vis spectrophotometric analysis; format: functional, organism-based
Escherichia coli [11] = assay: Antibacterial activity against Escherichia coli BL21(DE3) at 30 nM incubated for 12 hrs in presence of H2S by UV-Vis spectrophotometric analysis; format: functional, organism-based
How it was run: as §1

Escherichia coli [12] = assay: Antibacterial activity against Escherichia coli BL21(DE3) at lower concentration incubated for 12 hrs by UV-Vis spectrophotometric analysis; format: functional, organism-based
How it was run: (§4)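 E. coli grown in LB medium with the prodrug added, alone or together with 50 µM Na2S (H2S source) or 5 mM L-Cys. Cultures were incubated for 12 h, at 37 °C where stated, and growth was read as OD600 per sample. Controls: Na2S or L-Cys alone, and 30 nM NBD-SH by-product.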

[13] = Prodrug activation in pH 7.4 PBS buffer at 5 uM incubated for 30 mins in presence of Cys by fluorescence assay; conditions: pH 7.4, 0.5 h
How it was run: (§5)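 Fluorescence of prodrug checked in PBS after exposure to millimolar biothiols, 10 mM GSH or 5 mM Cys.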

[14] = Prodrug activation in pH 7.4 PBS buffer at 5 uM incubated for 30 mins in presence of 50 to 200 uM H2O2 by fluorescence assay; conditions: pH 7.4, 0.5 h
How it was run: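 Fluorescence of prodrug read in PBS after exposure to a range of H2O2 concentrations up to 200 µM.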

[15] = Prodrug activation in pH 7.4 PBS buffer assessed as ciprofloxacin formation by measuring increase in fluorescence at 5 uM in presence of Na2S at 415 nanometer by fluorescence assay relative to control; conditions: pH 7.4, 5 µM
How it was run: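 Prodrug at 5 µM mixed with Na2S (100 µM) in PBS; fluorescence spectra recorded over time, excitation 280 nm. Emission at 415 nm plotted against time and fitted to give k_obs. Repeated at several Na2S concentrations; slope of k_obs versus [Na2S] gives k2.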

[16] = Prodrug activation in pH 7.4 PBS buffer assessed as ciprofloxacin formation by measuring increase in fluorescence at 5 uM in presence of Na2S at 415 nanometer by fluorescence assay; conditions: pH 7.4, 5 µM, TDE = time-dependent effect
How it was run: as §3

[17] = Prodrug activation in pH 7.4 PBS buffer at 5 uM incubated for 30 mins in presence of GSH by fluorescence assay; conditions: pH 7.4, 0.5 h
How it was run: as §5

Escherichia coli [18] = assay: Antibacterial activity against Escherichia coli BL21(DE3) incubated for 12 hrs by UV-Vis spectrophotometric analysis; format: functional, organism-based
How it was run: as §4

k2 [1] | MIC (Escherichia coli [2]) | Activity [3] | Activity [5] | K [7] | solubility [9] | Drug metabolism [13] | Drug metabolism [14] | fold change (FC) [15] | Drug metabolism [16] | Drug metabolism [17] | SMILES | Activity (Escherichia coli [4]) | Activity (Escherichia coli [6]) | Activity (Escherichia coli [8]) | Activity (Escherichia coli [10]) | Activity (Escherichia coli [11]) | Activity (Escherichia coli [12]) | Activity (Escherichia coli [18])
12.9 M⁻¹ s⁻¹ | 0.03 µM | 490 nm | 350 nm | 12 M⁻¹ s⁻¹ | 17 µM | Metabolite_Notdetected | Metabolite_Notdetected | 62 | Tde | Metabolite_Notdetected | O=C(O)c1cn(C2CC2)c2cc(N3CCN(c4ccc([N+](=O)[O-])c5nonc45)CC3)c(F)cc2c1=O | inactive | Active | inactive | Active | Active | Active | –
– | – | – | – | – | – | – | – | – | – | – | O=[N+]([O-])c1ccc(S)c2nonc12 | – | – | – | – | – | inactive | inactive
